Most compounds without a hit are left out; they make up all but 1.5% or so of the library.
TPT1 inh – C. albicans TPT1 enzyme inhibition | recombinant caTPT1, FP RNA substrate dephosphorylation | inhibition, % at 5 µM | hit rate 0.81% among 300,000;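 active = inhibition above the mean of all tested compounds plus 3 SD, set per screening campaign, cut at about 24% in these data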;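 note: plate controls were DMSO alone for no effect and ferristatin control at 100 nM for full effect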
Rpn11 inh – blocks the human proteasome subunit Rpn11; O00487; human 26S proteasome, Ub4-pepOG fluorescence polarization; 20S core pre-blocked with epoxomicin; calls only at 20 µM; hit rate 0.59% among 360,000; AID 588493;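 active = inhibition at 20 µM, scaled to each plate's controls, above about 33%, limit read from the data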
HNF4A DNA FP – change in binding of human HNF4 alpha to DNA; AID 1224865; HNF4a-FITC DNA binding, fluorescence polarization, 1 h; hit rate 0.3% among 360,000; activity change, % at 10 µM; P41235; in the data active = activity change above about 30%, passing the limit was not always enough
CSN deneddyl inh – CSN deneddylation inhibition; Purified CSN, SCF-Nedd8-OG deneddylation, fluorescence polarization; hit rate 0.38% among 360,000; Q92905; inhibition, % at 12.5 µM;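 active = pattern-corrected inhibition above about 35%, with an unprinted fluorescence ratio check between 0.5 and 1.5, limit read from the data, passing the limit was not always enough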;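 note: 0% = enzyme with substrate and 100% = substrate without enzyme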
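Material: purified human Csn5 enzyme expressed in HEK293T cells / Medium: Tris buffer pH 7.5, NaCl, DTT, Tween-20, trehalose, ovalbumin / Compound dosing: 12.5 µM single point / Schedule: 90 min incubation of compound, enzyme and substrate at room temperature / Signal: fluorescence polarization of the substrate / Control set: no-enzyme wells high, enzyme-with-substrate wells low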
Rpn11 inh conf – Rpn11 inhibition confirmation, single concentration; shares compounds with Rpn11 inh; purified human 26S proteasome, Ub4-pepOG fluorescence polarization; proteasome pretreated with epoxomicin; inhibition, % at 20 µM; hit rate 29% among 1,900
MMP-2 inh – MMP-2 (human) inhibition counter-screen; shares compounds with Rpn11 inh; recombinant MMP-2, FRET peptide cleavage fluorescence; inhibition, % at 20 µM; hit rate 4% among 1,900; AID 602330;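 note: human MMP-2 activated beforehand with APMA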
Thrombin inh – thrombin (bovine) inhibition counter-screen. hit rate 13% among 1,900. inhibition, % at 20 µM. AID 602333. bovine thrombin cleavage of Ub4-pepOG, fluorescence polarization. shares compounds with Rpn11 inh;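 active = mean inhibition at least 40% at 20 µM, or signal 3 deviations below plate average, so some actives read negative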;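 note: plate controls were thrombin with DMSO for no effect and buffer wells lacking thrombin for full effect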
Target sequence (P00735 whole entry, looked up): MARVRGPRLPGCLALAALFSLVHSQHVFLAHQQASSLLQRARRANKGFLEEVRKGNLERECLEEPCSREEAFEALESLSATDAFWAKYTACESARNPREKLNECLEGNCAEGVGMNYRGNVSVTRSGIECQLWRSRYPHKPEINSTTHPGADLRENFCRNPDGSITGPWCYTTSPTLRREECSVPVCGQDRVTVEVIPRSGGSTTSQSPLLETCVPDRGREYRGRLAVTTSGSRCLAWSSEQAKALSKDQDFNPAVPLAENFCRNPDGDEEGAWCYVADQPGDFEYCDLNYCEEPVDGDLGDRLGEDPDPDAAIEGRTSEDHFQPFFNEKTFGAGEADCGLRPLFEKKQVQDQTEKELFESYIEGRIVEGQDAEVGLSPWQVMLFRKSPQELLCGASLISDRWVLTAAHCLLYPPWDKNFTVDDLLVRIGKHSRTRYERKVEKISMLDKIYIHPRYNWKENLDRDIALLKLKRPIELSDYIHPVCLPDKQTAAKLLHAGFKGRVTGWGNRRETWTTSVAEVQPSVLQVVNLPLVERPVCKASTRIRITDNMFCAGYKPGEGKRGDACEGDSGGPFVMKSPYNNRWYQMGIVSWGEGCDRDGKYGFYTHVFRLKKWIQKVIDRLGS
The depositor's hits bear a star. Cut-off read from the data, not from the text of the source, unless noted: active = inhibition above about 40%; inactive = the rest.

How did CN(C)S(=O)(=O)c1ccc(C(=O)NNC(=O)C23CC4CC(CC(C4)C2)C3)cc1 do in these assays?
Rpn11 inh: inactive; HNF4A DNA FP: 2; CSN deneddyl inh: -1

What do the screens show for `CCN1/C(=C2/OC(=S)N(C)C2=O)Sc2ccccc21`?
Rpn11 inh: inactive; HNF4A DNA FP: 2; CSN deneddyl inh: 5

Results for CC(=O)NCCC(=O)Nc1ccc(F)cc1C ?
TPT1 inh: -1; Rpn11 inh: active; HNF4A DNA FP: 22; CSN deneddyl inh: -2; Rpn11 inh conf: -11; MMP-2 inh: -46; Thrombin inh: 0

What do the screens show for `CSc1ccc(NC(=O)CSc2nc3[nH]c(=O)cc(O)c3s2)cc1`?
Rpn11 inh: active; HNF4A DNA FP: -22; CSN deneddyl inh: 8; Rpn11 inh conf: 42*; MMP-2 inh: 31; Thrombin inh: 18

What do the screens show for `NNC(=O)c1oc2nc(-c3ccc(Cl)cc3)cc(-c3ccccc3)c2c1N`?
Rpn11 inh: inactive; HNF4A DNA FP: 8; CSN deneddyl inh: 7

How did CS(=O)(=O)c1ccc(C(=O)OCC(=O)NCc2cccs2)cc1[N+](=O)[O-] do in these assays?
Rpn11 inh: active; HNF4A DNA FP: 4; CSN deneddyl inh: 7; Rpn11 inh conf: -23; MMP-2 inh: -32; Thrombin inh: -33

What do the screens show for `CC(C)[C@H](NC(N)=O)C(=O)Nc1cccc(S(=O)(=O)NC2=NCCCCC2)c1`?
Rpn11 inh: inactive; HNF4A DNA FP: -4; CSN deneddyl inh: 6

How did COc1ccc2nc(N3C(=O)/C(=C/c4ccc(Cl)cc4)NC3=S)sc2c1 do in these assays?
Rpn11 inh: active; HNF4A DNA FP: -2; CSN deneddyl inh: 18; Rpn11 inh conf: 56*; MMP-2 inh: -22; Thrombin inh: 25

How did CCCCCCCCN1[C@@H](CC(=O)OC)c2cc(F)ccc2S1(=O)=O do in these assays?
TPT1 inh: -1; Rpn11 inh: active; HNF4A DNA FP: 3; CSN deneddyl inh: 1; Rpn11 inh conf: 10; MMP-2 inh: -9; Thrombin inh: 5

What do the screens show for `O=[N+]([O-])c1ccc(-c2ccc(/C=N/Nc3nc(N4CCCCC4)nc(N4CCCCC4)n3)o2)cc1`?
Rpn11 inh: active; HNF4A DNA FP: 19; CSN deneddyl inh: 10; Rpn11 inh conf: -1; MMP-2 inh: -20; Thrombin inh: -14

What do the screens show for `CCC1CCCCN1CCCn1c(=S)[nH]c2ccccc2c1=O` (centres undefined)?
TPT1 inh: -2; Rpn11 inh: active; HNF4A DNA FP: 9; CSN deneddyl inh: 0; Rpn11 inh conf: -2; MMP-2 inh: -6; Thrombin inh: -9

Results for c1cc(C2CCCCC2)ccc1Oc1nc(N2CCOCC2)nc(N2CCOCC2)n1 ?
TPT1 inh: -3; Rpn11 inh: active; HNF4A DNA FP: -20; CSN deneddyl inh: 1; Rpn11 inh conf: 7; MMP-2 inh: 19; Thrombin inh: -13

Results for CCOc1ccc2nc(SCC(=O)NCc3ccco3)sc2c1 ?
TPT1 inh: -2; Rpn11 inh: active; HNF4A DNA FP: 10; CSN deneddyl inh: 10; Rpn11 inh conf: -15; MMP-2 inh: 8; Thrombin inh: -9

Results for C#CCOCCOCCOCCNc1nc(N2CCN(C(=O)[C@H]([C@@H](C)CC)n3cc([C@@H](N)Cc4ccc(O)cc4)nn3)CC2)nc(N2CCN(C(=O)[C@H](Cc3cc4ccccc4[nH]3)n3cc([C@@H](N)CC(C)C)nn3)CC2)n1 ?
TPT1 inh: 0; Rpn11 inh: active; HNF4A DNA FP: 20; CSN deneddyl inh: 20; Rpn11 inh conf: 9; MMP-2 inh: 38; Thrombin inh: -9

Results for CCN(C(=O)CSc1nnc(COc2ccccc2F)n1N)c1c(N)n(Cc2ccccc2)c(=O)[nH]c1=O ?
Rpn11 inh: inactive; HNF4A DNA FP: -1; CSN deneddyl inh: -3

Results for CC(=O)Oc1cccc2c1C(=O)C1CC=CC(OC(C)=O)C1C2=O (centres undefined) ?
Rpn11 inh: inactive; HNF4A DNA FP: -2; CSN deneddyl inh: 2

What do the screens show for `CCN(CC(=O)Nc1c(F)cccc1F)C(=O)CN1C(=O)C2CCCCC2C1=O` (centres undefined)?
Rpn11 inh: inactive; HNF4A DNA FP: 7; CSN deneddyl inh: 4

Results for O=C(CN1C(=O)CCC1=O)Nc1ccc2c3c(cccc13)CC2 ?
TPT1 inh: 2; Rpn11 inh: active; HNF4A DNA FP: 2; CSN deneddyl inh: 0; Rpn11 inh conf: 7; MMP-2 inh: -12; Thrombin inh: 1

How did O=C1NC[C@H](CCCCN2CCN(CC3CCCCC3)C(=O)C2=O)N(CCC2CCCCC2)C1=O do in these assays?
HNF4A DNA FP: 1; CSN deneddyl inh: -3

How did COc1ccc(OC)c(-c2oc3ccccc3c(=O)c2O)c1 do in these assays?
TPT1 inh: 0; Rpn11 inh: inactive; HNF4A DNA FP: 2; CSN deneddyl inh: 4

How did Cc1c(Cl)cc(C(C)C)c(O)c1CN1CCOCC1 do in these assays?
Rpn11 inh: inactive; HNF4A DNA FP: -2; CSN deneddyl inh: -4

What do the screens show for `CCOC(=O)c1cc2c(c(CSc3nc4ccccc4c(=O)n3Cc3ccco3)c1)OCOC2`?
TPT1 inh: 3; Rpn11 inh: active; HNF4A DNA FP: -11; CSN deneddyl inh: 17; Rpn11 inh conf: 12; MMP-2 inh: 4; Thrombin inh: 1

What do the screens show for `Cc1cc(C)c(O)c(-c2cc(C(=O)Nc3cccnc3)[nH]n2)c1`?
TPT1 inh: 0; Rpn11 inh: inactive; HNF4A DNA FP: 3; CSN deneddyl inh: -1

Results for CCCC[C@H]1COCCS(=O)(=O)N1Cc1cccc([N+](=O)[O-])c1 ?
TPT1 inh: -2; Rpn11 inh: inactive; HNF4A DNA FP: 1; CSN deneddyl inh: -1

What do the screens show for `N#C/C(=C\N1CCOCC1)c1ccccc1`?
TPT1 inh: -1; Rpn11 inh: inactive; HNF4A DNA FP: 0; CSN deneddyl inh: 4

Bioassay records (PubChem BioAssay)
